Results reported in ChEMBL document CHEMBL1122708, “Preparation and antibacterial activities of new 1,2,3-diazaborine derivatives and analogues” (1984).

Columns and labels:
Salmonella typhimurium = assay: Minimum inhibitory concentration of compound against Salmonella Typhimurium delta 119; assay type: functional, Salmonella enterica subsp. enterica serovar Typhimurium; settings: Salmonella enterica
Klebsiella aerogenes = assay: Minimum inhibitory concentration of compound against Enterobacter aerogenes delta 220; assay type: functional
Proteus mirabilis = assay: Minimum inhibitory concentration against Proteus mirabilis delta 89; assay type: functional
Escherichia coli [1] = assay: Minimum inhibitory concentration of compound against Escherichia coli delta 120; assay type: functional
Escherichia coli [2] = assay: Antibacterial activity againist Escherichia coli 120 infected NMRI mice after subcutaneous administration; assay type: functional; settings: sc
How it was run: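 ED50 in NMRI mice infected intraperitoneally with E. coli 120; compound given subcutaneously immediately and 5 h after infection.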

Klebsiella pneumoniae = assay: Minimum inhibitory concentration of compound against Klebsiella pneumoniae delta 217; assay type: functional
Escherichia coli [3] = assay: Antibacterial activity againist Escherichia coli 120 infected NMRI mice after peroral administration; assay type: functional; settings: po
How it was run: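 ED50 in NMRI mice infected intraperitoneally with E. coli 120; compound given orally immediately and 5 h after infection.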

Neisseria gonorrhoeae [4] = assay: Minimum inhibitory concentration of compound against Neisseria gonorrhoeae W2; assay type: functional
How it was run: (§1)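 Agar dilution on Kellogg agar, 10⁶ colony forming units, incubated 20 h at 36 °C in 5% CO₂; MIC is the lowest concentration giving no visible growth.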

Neisseria gonorrhoeae [5] = assay: Minimum inhibitory concentration of compound against Neisseria gonorrhoeae AS 7720; assay type: functional; how it was run: as §1

MIC (Salmonella typhimurium) | MIC (Klebsiella aerogenes) | MIC (Proteus mirabilis) | MIC (Escherichia coli [1]) | MIC (Klebsiella pneumoniae) | MIC (Neisseria gonorrhoeae [4]) | MIC (Neisseria gonorrhoeae [5]) | Structure (SMILES) | ED50 (Escherichia coli [2]) | ED50 (Escherichia coli [3])
> 50 µg/mL | > 50 µg/mL | > 50 µg/mL | > 50 µg/mL | > 50 µg/mL | – | – | Cc1ccc(S(=O)(=O)N2N=Cc3cc(N4CCCC4)ccc3B2O)cc1 | > 300 mg/kg | –
> 50 µg/mL | > 50 µg/mL | > 50 µg/mL | > 50 µg/mL | > 50 µg/mL | > 8 µg/mL | > 8 µg/mL | O=S(=O)(c1ccccc1Cl)N1N=Cc2cc(Br)sc2B1O | – | > 300 mg/kg
